Screening results (PubChem BioAssay)
This is a sample that favours compounds with a hit; in the whole collection about 2.8% have one here.
NPY2 pot ag – NPY-Y2 potentiators or agonists, primary screen, cell-based | Neuropeptide Y receptor type 2 (Homo sapiens), P49146 | cells expressing NPY-Y2, potentiator/agonist read-out | activation, % at 3.6 µM | 0.45% of 220,000 active | AID 1359, 2008; in the data active means activation above about 27%;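 further: cells stimulated with NPY near EC25 plus isoproterenol at EC100; 0% = vehicle plus submaximal agonist and 100% = vehicle plus saturating agonist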
Target sequence (P49146 whole entry, looked up): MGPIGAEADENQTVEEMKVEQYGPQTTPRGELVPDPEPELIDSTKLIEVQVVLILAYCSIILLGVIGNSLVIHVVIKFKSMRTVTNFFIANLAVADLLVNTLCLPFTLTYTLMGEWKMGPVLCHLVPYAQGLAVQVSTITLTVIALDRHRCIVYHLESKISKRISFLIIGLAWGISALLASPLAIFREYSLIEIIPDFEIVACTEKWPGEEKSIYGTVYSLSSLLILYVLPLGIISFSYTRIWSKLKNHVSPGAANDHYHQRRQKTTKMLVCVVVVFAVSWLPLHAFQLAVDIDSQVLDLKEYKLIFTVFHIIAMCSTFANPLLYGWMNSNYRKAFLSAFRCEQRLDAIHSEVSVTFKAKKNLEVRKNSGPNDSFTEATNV
NPY-Y1 PAM-ag – NPY-Y1 receptor potentiators or agonists, primary screen, cell-based; 0.37% of 220,000 active; Neuropeptide Y receptor type 1 (Homo sapiens), P25929; NPY-Y1 expressing cells, potentiator/agonist activation; AID 1304, 2008; activation, % at 3.6 µM; in the data active means activation above about 33%, passing the limit was not always enough;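 further: cells stimulated with NPY at EC10 then isoproterenol at EC100; 0% = low agonist plus stimulus and 100% = saturating agonist plus stimulus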
NPY Y1 blocker – NPY-Y1 receptor antagonists, primary screen, cell-based; Neuropeptide Y receptor type 1 (Homo sapiens), P25929; HEK293-CNG Y1 cells, membrane potential fluorescence; NPY at EC95, then isoproterenol; inhibition, % at 3.6 µM; 1% of 200,000 active; AID 1040, 2008;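 active means inhibition above the campaign mean inhibition of all tested compounds plus 3 SD, cut at about 20% in these data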;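 further: 0% = DMSO wells given NPY plus isoproterenol and 100% = isoproterenol alone without NPY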
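Benchmarks – high control isoproterenol alone, low control NPY with isoproterenol · Material – HEK293 Y1/CNG channel cell line · Times – dye 3 h, compound 60 min room temperature, stimulation 45 min · Probe or stimulus – NPY (25 nM), isoproterenol (1 µM), Ro 20-1724 (25 µM) · Evaluation – % inhibition of NPY effect · Signal – fluorescence, membrane potential probe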
Rad51 HR inh – human RAD51 strand exchange inhibitors, primary screen, biochemical, fluorescence; DNA repair protein RAD51 homolog 1 (Homo sapiens), Q06609; hRad51 DNA strand exchange, fluorescence dequenching; inhibition, % at 10 µM; 0.085% of 200,000 active;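 active means inhibition above 40% at the single screening dose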;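 further: 0% = DMSO control wells and 100% = blanks with heterologous ssDNA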
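Material: human Rad51–ssDNA filaments; Probe or stimulus: labelled 47-mer dsDNA for strand exchange; Doses: single 10 µM dose; Incubation: 37 °C 15-min filament assembly, 30-min compound preincubation, 15-min exchange; Technique: FRET fluorescence dequenching, excitation 485 nm, emission 520 nm; Measure: Fluorescence-based percent inhibition, control- and blank-normalised; Benchmarks: plate control and blank wells.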
Measles CPE – compounds protecting cells from measles virus cytopathic effect, primary screen, measles RdRp inhibitor project, single point, MLSMR library, absorbance | Measles virus-infected cells, CPE protection | protection (pct of control), % at 4 µM | 1.5% of 140,000 active; in the data active means protection mostly above about 24%, no sharp cut-off; inactive means mostly below about 26%
NPY-Y2 antag – NPY-Y2 receptor antagonists, primary screen, cell-based | Neuropeptide Y receptor type 2 (Homo sapiens), P49146 | NPY-Y2 expressing cells, antagonist mode | inhibition, % at 2.7 µM | 0.99% of 140,000 active; in the data active means inhibition above about 17%;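 further: 0% = vehicle with agonist challenge and 100% = reference antagonist with challenge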
Starred values were filed as active, the others as inactive; i = inactive; . = no result shown.

SMILES | NPY2 pot ag | NPY-Y1 PAM-ag | NPY Y1 blocker | Rad51 HR inh | Measles CPE | NPY-Y2 antag
C=CCc1ccccc1OCC(O)CN1CCN(c2ccccc2OC)CC1 (centres undefined) | 102* | 112* | -15 | 2 | 23 | 4
CC1=CC(C)(C)N(C(=O)CSc2nnc(N)s2)c2c(C)cc(C)cc21 | 24 | 70* | 7 | -4 | 7 | 2
CCN(c1ccccc1)S(=O)(=O)c1ccc(Cl)c(NC(=O)Nc2ccc(Cl)cc2C#N)c1 | -1 | 20 | -5 | 21 | 7 | 2
O=C(CN(CCc1ccccc1)C(=O)CNS(=O)(=O)c1ccc(F)cc1)NCC1CCCO1 (centres undefined) | -4 | -2 | -1 | -5 | 33* | 2
COc1ccc2nc(C)cc(N3CCOCC3)c2c1 | -24 | -23 | 13 | 7 | 4 | 2
CCN(c1ccccc1)c1ncnc2c1cnn2-c1ccccc1 | -11 | -4 | 2 | 6 | 49* | 0
O=C(c1ccc(Sc2cccc(Cl)c2)c([N+](=O)[O-])c1)N1CCN(c2ccccn2)CC1 | 0 | 6 | -1 | 0 | . | .
O=C(Nc1nc(-c2cccc3ccccc23)cs1)c1cnccn1 | -1 | -5 | -1 | 1 | 9 | 8
Cc1cc(C)cc(N2C(=O)CC(Sc3nnnn3-c3ccccc3)C2=O)c1 (centres undefined) | 3 | 13 | -8 | 109* | 23 | 0
O=C(Cc1ccccc1)N1CCc2ccccc21 | -13 | -10 | 4 | . | 34 | 4
Cc1nn(-c2ccccc2)c(N)c1Sc1ccccc1[N+](=O)[O-] | 4 | -24 | -4 | -2 | 46* | 1
CC(C)(O)[C@@H]1[C@@H]2C[C@@]3(CC[C@]4(C)C(CCC5[C@@]6(C)CC[C@H](O)C(C)(C)C6CC[C@]54C)[C@@H]13)C(=O)O2 (some centres undefined) | . | . | . | -8 | . | .
CC1C(c2ccccc2)N(C)C(c2ccccc2)C(C)C1(O)C#Cc1ccccc1 (centres undefined) | -12 | -34 | 14 | . | 9 | 18*
CC1=C(C#N)C(NC(=O)c2cccc(Cl)c2)(C(F)(F)F)C(=O)N1 (centres undefined) | -6 | -7 | 4 | -1 | 11 | 4
CC1CCc2nc3sc4c(c3c(N)c2C1)CCCC4 (centres undefined) | -12 | -39 | 6 | . | 7 | 14
CCOc1ccccc1NC1=NC2CS(=O)(=O)CC2S1 (centres undefined) | -9 | -3 | . | 15 | . | .
COC(=O)C1=C(N)Oc2cc(C)[nH]c(=O)c2C1c1cccnc1 (centres undefined) | -4 | -11 | 12 | 5 | 4 | -1
O=C(CCSc1nnc(-c2ccncc2)o1)Nc1ccccc1Cl | -1 | 10 | -1 | 4 | 30* | -1
CCOC(=O)C1=C(C)NC(=O)NC1c1ccsc1 (centres undefined) | 40* | 111* | -7 | -6 | 15 | 0
Clc1ccc(-c2cc(CSc3ccccc3)on2)cc1 | -3 | -43 | 8 | 11 | 6 | 15
O=C(N/N=C/c1ccc([N+](=O)[O-])s1)c1ccccc1Br | 3 | 1 | -4 | 3 | 7 | -1
Cc1ccc(-n2ncc(C(=O)Nc3cc(Cl)ccc3Cl)c2C2CCNCC2)cc1 | -3 | -5 | 10 | 15 | . | .
O=C(Nc1cccc(Cl)c1)OCc1cn(-c2ccccc2)nn1 | -17 | -11 | 21* | 16 | . | .
CN(Cc1cn(C)nc1-c1ccccc1F)CC1CCCCO1 (centres undefined) | -3 | 9 | 4 | 21 | . | .
CC1(C)CCCN(C(=O)c2ccc3c(c2NCCO)C(=O)c2ccccc2C3=O)C1 | 54* | 51* | -22 | . | 2 | -9
SMILES | NPY2 pot ag | NPY-Y1 PAM-ag | NPY Y1 blocker | Rad51 HR inh | Measles CPE | NPY-Y2 antag
CCn1c(=O)c(C(=O)CN(C)Cc2cccc(OC)c2OC)c(N)n(Cc2ccccc2)c1=O | -5 | -12 | 8 | 10 | 23 | 4
N=c1c2c(-c3ccccc3)c(-c3ccccc3)n(Cc3ccco3)c2ncn1CCO | -23 | -79 | 38* | 5 | 2 | 63*
O=C(Oc1c(-c2ccccc2)c(=O)n2c3c(cccc13)CC2)c1ccc(F)cc1 | -10 | -9 | . | 16 | . | .
COc1ccc2sc(N(CCN(C)C)C(=O)c3cc(Cl)sc3Cl)nc2c1 | -31 | -1 | 6 | 5 | . | .
COc1ccc(C(=O)N2CCCC(CCC(=O)NCc3ccc(F)c(F)c3)C2)o1 (centres undefined) | 4 | -5 | 1 | i | . | .
CCn1c(SCC(=O)N2CCN(c3ccc(F)cc3)CC2)nc2ccccc2c1=O | 3 | 0 | -7 | 4 | 11 | 1
Cc1noc(C)c1COC(=O)Cc1ccc(Cl)cc1 | -9 | -5 | 8 | 5 | 48* | -1
COc1ccc(-c2cc(C(=O)Nc3nc4c(C)cccc4s3)c3ccccc3n2)cc1OC | -33 | -85 | 47* | -5 | 7 | 45*
CC1CC(C)CN(c2oc(-c3ccco3)nc2C#N)C1 (centres undefined) | 3 | -33 | 24* | . | 9 | 27*
COc1ccc(N2CCN(CCNC(=O)c3c(C)cc(=O)oc3C)CC2)cc1 | 6 | -10 | 4 | -1 | 17 | 2
O=C(Nc1cc(Cl)cc(Cl)c1)C(c1ccccc1)N1CCCCC1 (centres undefined) | -3 | -32 | 30* | . | 7 | 20*
O=C(NN=C1CCCCCCCCCCC1)c1ccccc1F | 1 | -4 | 0 | -6 | 50* | 2
COCC1CCCN(Cc2cn(-c3ccccc3)nc2-c2ccc3c(c2)OCO3)C1 (centres undefined) | 96* | 65* | 6 | 8 | . | .
Cn1c(=O)c(C(=O)COC(=O)c2cc(-c3ccco3)nc3ccccc23)c(N)n(CC2CC2)c1=O | 1 | -3 | -5 | . | 5 | 1
Cc1cc2ncn(-c3ncnc4sc(C)c(C)c34)c2cc1C | -10 | -18 | 5 | -2 | 4 | 4
Cc1ccc(C(=O)c2c(C)oc3c2C(=O)C(=O)c2ccccc2-3)cc1 | -3 | -9 | 20 | 9 | 3 | 5
COc1ccc(NC(=O)/C=C/c2cc(Br)ccc2OC)cc1 | -23 | 2 | 4 | -2 | 23* | 2
CCCCC(=O)NC(=S)NNS(=O)(=O)c1ccccc1 | -1 | 2 | 0 | -5 | 42* | -1
COc1ccc(N=C2SC(C(=O)Nc3ccc(OC)cc3)CC(=O)N2CCN2CCOCC2)cc1 (centres undefined) | 8 | -29 | 4 | . | 8 | 3
N#C/C(=C/c1cc(Br)cs1)C(=O)NCC1CCCO1 (centres undefined) | 2 | -9 | 3 | 3 | 37* | 2
CCOC(=O)c1[nH]c(C)c(C(=O)N2CCN(c3ccccc3)CC2)c1C | -4 | -25 | 3 | -1 | 2 | 5
CCN(Cc1ccncc1)Cc1cn[nH]c1-c1ccc(OC)cc1F | -11 | -9 | 1 | 7 | . | .
